# Bioassay records deposited in PubChem BioAssay by Broad Institute.
# Vif imaging – blocks HIV Vif function; HEK293T cells, Vif self-association by quenched fluorescence, imaging, 24 h; inhibition, % at 7.49 µM; 340,000 compounds, 0.35% hits; AID 602346; in the data active means inhibition above about 50%, passing the limit was not always enough
# FGF22 binding – shifts melting point of recombinant human FGF22; activity (Tm shift, normalised), % at 9.99 µM; recombinant FGF22 thermal shift, SYPRO orange fluorescence; percent of sucrose octasulfate shift, DMSO zero; Q9HCT0; 340,000 compounds, 1.5% hits;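 active means mean Tm shift, scaled 0 neutral to 100 positive control, at about 1.3% or above, every replicate too, limit read from the data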
# Target sequence (Q9HCT0 whole entry, looked up): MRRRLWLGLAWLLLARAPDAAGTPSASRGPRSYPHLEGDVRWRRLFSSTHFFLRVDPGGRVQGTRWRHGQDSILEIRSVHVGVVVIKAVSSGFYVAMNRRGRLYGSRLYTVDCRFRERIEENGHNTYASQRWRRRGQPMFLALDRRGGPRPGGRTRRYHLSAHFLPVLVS
# Cneo AK release – Cryptococcus neoformans lysis via adenylate kinase release; AID 651654; C. neoformans lysis, adenylate kinase release luminescence, 4 h; normalised: neutral wells 0, clomiphene wells 100; 360,000 compounds, 0.2% hits; lysis activity, % at 15 µM;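 active means mean lysis activity across replicates of at least 80%, whatever share of replicates individually reach that level; inactive means mean lysis activity below 80%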
#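 Material: C. neoformans cells | Amount: Yeast cell density of 5 × 10^6 cells/mL | Medium: Fresh YPD growth medium | Dosing: Single dose | Times: Static 4 h at 37 °C with compound, 1 h detection | Detection: AK luminescence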
# PGC1a acetyl inh – PGC1a acetylation modulation, inhibitor mode; AID 651687; 350,000 compounds, 0.17% hits; U2OS PGC1a acetylation, AlphaScreen anti-acetyl-lysine; with virally co-expressed GCN5 acetyltransferase; inhibition, % at 15.6 µM;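 active means every replicate shows inhibition of at least 40%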
# rRNA inh HTS – selective bacterial rRNA inhibition in E. coli. E. coli WT GFP vs humanized-ribosome RFP mutants, fluorescence, 24 h; active compounds read low; DMSO median 0, no signal -100. 350,000 compounds, 1.6% hits. GFP signal change (wild-type ribosome), % (concentration not given with the values);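 active means significant combined selectivity score with lowered wild-type GFP, culture density cut under 30%, mutant RFP and density less affected; inactive means any of these conditions unmet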
# PglD inh – blocks C. jejuni PglD acetyltransferase activity | purified PglD enzyme, DTNB colorimetric CoA detection | 360,000 compounds, 0.098% hits | inhibition, % at 12.5 µM; in the data active means inhibition above about 16%, passing the limit was not always enough
# A number is an active result; . = inactive; / = not tested or not shown. Compounds with a hit are over-represented: about 2.9% of the library has one in this group of screens.
SMILES,Vif imaging,FGF22 binding,Cneo AK release,PGC1a acetyl inh,rRNA inh HTS,PglD inh
CC(=O)c1cccc(NC(=O)Nc2cnn(Cc3ccc(F)cc3)c2)c1,/,.,/,/,-22,/
CC1Cc2ccccc2N1C(=O)c1ccc(N2CCCCC2)c([N+](=O)[O-])c1 (configuration not stated),.,.,.,.,-30.5,.
CO[C@H]1CN(C)C(=O)c2ccc(NC(C)=O)cc2OC[C@@H](C)N(C(=O)Cc2ccccn2)C[C@H]1C,/,.,.,.,.,.
CC(C)(c1ccccc1)c1ccc(OCC2CO2)cc1 (configuration not stated),.,.,.,.,.,.
O=C(C[C@@H]1CC[C@H]2[C@@H](COC[C@H](O)CN2C(=O)c2cnccn2)O1)NCc1ccc(F)cc1,/,.,.,.,.,.
CCCNC(=O)N1CC2(CN(C(=O)C3CCCCC3)C2)c2c([nH]c3cc(OC)ccc23)[C@H]1CO,/,.,/,/,.,/
O=C(N/N=C/c1cccnc1)c1cc(-c2cccs2)nc2ccccc12,.,/,.,.,/,.
CC(C)NC(=O)Nc1cccc2c1O[C@H](CN(C)C(=O)Nc1ccc3c(c1)OCO3)[C@@H](C)CN([C@H](C)CO)C2=O,/,.,.,.,.,.
CCCC/C(O)=C1\C(=O)CC(C)(C)CC1=Nc1ccc(N)cc1,.,43,/,/,.,/
O=C(C[C@H]1C[C@@H]2c3cc(NC(=O)CC4CC4)ccc3O[C@@H]2[C@@H](CO)O1)NCc1cccc(F)c1,/,.,91,.,.,.
CCOc1ccc2nc(SCC(=O)Nc3cccc(S(=O)(=O)NC4=NCCCCC4)c3)[nH]c2c1,.,.,.,.,-27,.
O=C(c1c[nH]c(C(=O)N2CCN(c3ccccc3F)CC2)c1)c1cccc(Cl)c1Cl,.,.,.,.,-28,.
Cn1cc(Cl)c(C(=O)Nc2cnn(Cc3ccc(F)cc3)c2)n1,.,.,.,.,.,.
CCCC(=O)N1CCN(c2ccc(NC(=O)c3ccc([N+](=O)[O-])o3)cc2Cl)CC1,.,.,/,.,-39,/
CC(=O)Nc1ccc2c3c(cccc13)C(=O)N(c1ccccc1)C2=O,.,.,/,/,.,/
O=C(C[C@H]1C=C[C@@H](NC(=O)Nc2cccc(F)c2)[C@@H](CO)O1)NCC1CC1,/,.,.,.,.,.
CCCN1C[C@H](C)[C@@H](OC)CN(C)C(=O)c2cc(NC(=O)c3cccc(F)c3)ccc2OC[C@H]1C,/,.,117,.,.,.
Cc1ccc(-n2cc(CN3CCCN(C=O)CC3)c(-c3ccc(F)cc3)n2)cc1,.,.,/,.,.,/
CC1CC(=O)c2c(cc3c(-c4c(O)cc(O)c5c(O)c6c(cc45)OC(C)CC6=O)c(O)cc(O)c3c2O)O1 (configuration not stated),.,/,.,63,/,.
Cc1cc(NC(=O)COC(=O)c2cc([N+](=O)[O-])ccc2N2CCOCC2)ccc1Br,.,.,.,/,-18,.
CSc1ccc(CN(C)CC(=O)NCCc2ccccc2)cc1,69,.,.,/,.,.
CC(C)NC(=O)N(C)C[C@H]1Oc2c(NC(=O)Cn3cnnn3)cccc2C(=O)N([C@H](C)CO)C[C@@H]1C,/,/,/,/,.,/
O=C(Cc1cccc2ccccc12)NN1C(=O)CSC1=S,.,44,/,.,.,/
CCCC(=O)Nc1nnc(CCOC)s1,.,.,.,.,.,/
CN1C(=O)c2cc(NC(=O)c3ccc(C#N)cc3)ccc2OC[C@H]2O[C@@H](CC(=O)NCc3ccc4c(c3)OCO4)CC[C@@H]21,/,.,.,/,.,.
SMILES,Vif imaging,FGF22 binding,Cneo AK release,PGC1a acetyl inh,rRNA inh HTS,PglD inh
CN(C)/C=C/C(=O)c1ccc(Br)s1,.,43,.,.,.,.
CCN(CC)c1ncnc2c1cnn2Cc1ccc(Cl)cc1,.,43,/,.,.,/
Cc1cc(S(=O)(=O)NC2CCCCC2)ccc1OCC(=O)NCC1CCCO1 (configuration not stated),.,.,.,.,.,.
COc1ccccc1C#Cc1cnc2c(c1)C(=O)N([C@@H](C)CO)C[C@H](C)[C@@H](CN(C)C(=O)c1ccc3c(c1)OCO3)O2,/,.,.,.,.,.
C[C@@H]1CN([C@@H](C)CO)C(=O)c2cc(NC(=O)NC3CCCCC3)ccc2O[C@@H](C)CCCCO[C@@H]1CN(C)S(=O)(=O)c1cccs1,/,.,.,.,.,.
COc1ccc(-c2cc(N)n(S(=O)(=O)c3c(F)c(F)c(F)c(F)c3F)n2)cc1OC,59,.,.,.,.,.
CCOc1ccc(S(=O)(=O)Nc2ccc(C(=O)NNC(=O)c3ccncc3)cc2)cc1,.,.,/,.,.,/
Cc1ccc2oc(C(=O)N(C)Cc3ccon3)c(C)c2c1,.,.,.,.,.,.
O=S(=O)(c1ccccc1)N1CC[C@@H]2[C@H]1c1cc(Br)ccc1N[C@@H]2CO,/,.,.,.,.,.
CC(=O)N1CC(=O)N2[C@H](CO)[C@H](c3ccc(C#Cc4cccnc4)cc3)[C@@H]2C1,/,/,/,.,.,/
O=C(c1ccccc1)c1ccc[nH]1,.,43,.,.,.,.
O=C(O)COc1ccccc1/C=N/NC(=O)c1cc(-c2ccc(F)cc2)nc2ccccc12,.,1.5,.,.,.,.
O=C(O)Cc1ccc(Nc2cnn(C34CC5CC(CC(CC(=O)O)(C5)C3)C4)c(=O)c2Cl)cc1,.,.,.,.,.,.
Cc1cccc(C)c1N=Cc1c(C(F)(F)F)[nH][nH]c1=O,.,43.0,.,/,.,.
Cc1noc(C)c1S(=O)(=O)Nc1ccc2c(c1)C(=O)N([C@H](C)CO)C[C@@H](C)[C@H](CN(C)Cc1ccccc1)OCCCC[C@H](C)O2,/,.,101,.,.,.
CN(C)c1ccc(C(O)P(=O)(OC2CCCCC2)OC2CCCCC2)cc1 (configuration not stated),.,.,.,.,-34,.
Nc1nc(SCc2ccc(Br)cc2)c2ncn(C3OC(CO)C(O)C3O)c2n1 (configuration not stated),.,44,.,.,.,.
CC(CCc1ccccc1)NC(=O)CCC(=O)N1CCC(C(=O)O)CC1 (configuration not stated),.,.,.,.,.,.
O=C(O)c1ccccc1Nc1ccccc1,.,.,.,.,/,.
Cc1ccc2nc(SC(C)C(=O)N3CC(C)OC(C)C3)[nH]c2c1 (configuration not stated),.,43,/,/,.,/
CO[C@H]1CN(C)C(=O)c2cc(NS(=O)(=O)Cc3ccccc3)ccc2OC[C@H](C)NC[C@H]1C,/,.,.,.,.,.
O=C(NNC(=O)c1cccs1)c1ccc([N+](=O)[O-])cc1,/,44,/,/,.,/
CCOC(=O)c1ccc[n+](CC(=O)Nc2cc(C(F)(F)F)ccc2Cl)c1,53,.,/,.,.,/
COc1cc2ccc(=O)oc2c(O)c1OCC=C(C)C,.,/,.,.,-20.8,.
CCn1c(=O)c2cc(C(=O)N3CCN(C)CC3)sc2c2ccccc21,.,.,.,/,.,.
SMILES,Vif imaging,FGF22 binding,Cneo AK release,PGC1a acetyl inh,rRNA inh HTS,PglD inh
COc1ccc(C2CC3(O)NC(=O)C(C#N)(C3C)C2(C#N)C#N)cc1 (configuration not stated),65.8,.,.,.,.,.
CO[C@@H]1CN(C)C(=O)c2cc(NS(=O)(=O)CC(F)(F)F)ccc2OC[C@@H](C)N(Cc2cccnc2)C[C@@H]1C,/,.,.,.,.,.
Cc1cc(=O)oc2cc(OC(C)C(=O)NCC3CCCO3)ccc12 (configuration not stated),.,44,.,.,/,.
COc1ccc2c3c(n(C)c2c1)[C@H](CO)NCC31CCN(Cc2cc(-c3ccccc3)on2)CC1,/,/,/,69,.,/
Cn1nc(C(C)(C)C)c([N+](=O)[O-])c1C(=O)N1CCOCC1,.,.,.,.,.,.
O=S1(=O)N=C(N/N=C/c2ccccn2)c2ccccc21,.,/,/,/,/,/
Nn1c(SCC(=O)Nc2nccs2)nnc1C1CC1,.,2.3,.,/,.,.
